MrgX1 agonist: agonists of human MrgX1 receptor, primary screen, HEK293 cells, Fluo-4 calcium flux. Fluo-4 calcium fluorescence, agonist mode; active compounds read high. B-score at 10 µM. hit rate 0.44% among 310,000;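 active means calcium response B-score plate-corrected fluorescence ratio at least 3 library SD, with starting fluorescence B-score inside 5 SD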
Target sequence (Q96LB2 whole entry, looked up): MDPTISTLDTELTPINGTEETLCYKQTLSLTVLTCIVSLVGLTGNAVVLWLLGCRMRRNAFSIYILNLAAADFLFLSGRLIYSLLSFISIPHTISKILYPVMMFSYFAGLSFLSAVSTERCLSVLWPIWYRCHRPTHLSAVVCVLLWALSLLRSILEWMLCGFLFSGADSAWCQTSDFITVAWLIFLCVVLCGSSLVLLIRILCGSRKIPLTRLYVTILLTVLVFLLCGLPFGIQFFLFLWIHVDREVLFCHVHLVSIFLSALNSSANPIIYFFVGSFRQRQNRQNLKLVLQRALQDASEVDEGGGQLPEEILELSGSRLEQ
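Test system: HEK293 cells stably expressing human MrgX1 receptor; Input: fifteen thousand cells per well; Dosing: compound delivered in addition one of three; Schedule: overnight seeding, then 1 h dark dye loading; Technique: Fluo-4 NW calcium fluorescence; Measure: B-scored fluorescence response ratio; Controls: positive and negative controls per plate.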
RGS4 act: RGS4 potentiators or activators, primary screen, cell-based, HEK293 M3R inducible RGS4, calcium flux | carbachol calcium flux Fluo4; active compounds read low | B-score at 10 µM | AID 463111, 2010 | hit rate 0.92% among 310,000;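 active means B-score of the integrated calcium signal more than 4 SD below the library mean, with starting fluorescence not abnormally high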;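 further: negative B-score means reduced calcium response which marks RGS4 activation or potentiation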
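Assay system: Inducible-RGS4 HEK293 cells carrying M3 receptor | Schedule: Compound preincubation 20 min at room temperature before agonist | Signal: Kinetic calcium fluorescence imaging with Fluo4-AM dye, 2 µM | Read-out basis: B score from integrated fluorescence ratio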
RGS4 inh: RGS4 inhibitors, primary screen, cell-based, HEK293 M3R inducible RGS4, calcium flux. Regulator of G-protein signaling 4 (Homo sapiens), P49798. Fluo-4 calcium flux; active compounds read high; triggered by carbachol at its EC20. B-score at 10 µM. hit rate 0.45% among 310,000. AID 463165, 2010;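 active means B-score, a plate-corrected calcium signal, over three deviations above library mean, with baseline fluorescence within five deviations of library mean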;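 further: RGS4 expression induced by doxycycline in cells with stable M3 receptor; B-score is computed from the integrated fluorescence ratio over baseline after carbachol; higher B-score means a larger calcium signal and so more RGS4 inhibition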
Target sequence (P49798 whole entry, looked up): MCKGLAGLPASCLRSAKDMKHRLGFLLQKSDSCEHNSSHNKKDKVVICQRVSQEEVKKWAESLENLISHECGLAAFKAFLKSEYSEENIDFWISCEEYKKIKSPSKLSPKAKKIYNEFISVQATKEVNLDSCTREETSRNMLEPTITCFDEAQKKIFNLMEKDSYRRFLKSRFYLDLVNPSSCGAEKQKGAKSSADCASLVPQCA
MrgX1 PAM: positive allosteric modulators of MrgX1, primary screen, HEK293 cells, Fluo-4 calcium flux; hit rate 0.63% among 310,000; B-score at 10 µM; AID 588675, 2011; FDSS; active compounds read high; Mas-related G-protein coupled receptor member X1 (Homo sapiens), Q96LB2;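 active means plate-corrected calcium response at least 3 library SD above typical, normal starting fluorescence, not activating the receptor alone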;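 further: compound read alongside a low EC10 to EC30 dose of BAM8-22 agonist; peak minus trough fluorescence over baseline measured at the second addition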
MrgX1 antagonist: antagonists of human MrgX1 receptor, primary screen, HEK293 cells, Fluo-4 calcium flux; Mas-related G-protein coupled receptor member X1 (Homo sapiens), Q96LB2; BAM8-22 antagonism; active compounds read low; B-score at 10 µM; hit rate 1.3% among 310,000; AID 588676, 2011;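 active means calcium-response B-score plate-corrected more than 3 library SD below zero, starting fluorescence within 5 deviations, no agonist response on first addition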;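 further: peak minus trough fluorescence over baseline after final BAM8-22 challenge near maximal dose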
* marks the source's active call; other numbers are inactive results; i = inactive; . = no result given. A selection: hits, their analogues and other compounds. The true share with any hit is near 3.5%.

SMILES | MrgX1 agonist | RGS4 act | RGS4 inh | MrgX1 PAM | MrgX1 antagonist
O=C(N/N=C/c1ccc2cccc(OCc3ccccc3)c2n1)c1ccc(Br)cc1 | i | -10* | i | i | i
COC(=O)c1cc(NS(=O)(=O)c2ccc(Cl)c(N3C(=O)c4ccc(C(=O)O)cc4C3=O)c2)cc(C(=O)OC)c1 | i | i | i | 9.9* | i
OC(c1ccccn1)C1CCN(Cc2nc(C(c3ccccc3)c3ccccc3)no2)CC1 (configuration not stated) | i | i | i | i | i
CC(C)(C)n1nnnc1C(c1cccnc1)N(Cc1ccccc1)Cc1cccs1 (configuration not stated) | i | i | i | i | -6*
O=C(/C=C/c1ccccc1Br)c1ccc2c(c1)OCO2 | i | -11* | i | i | i
O=C(N/N=C/c1ccc(N2CCOCC2)cc1)c1ccccc1OCCOc1ccccc1 | i | -7.1* | i | i | i
CC1CN(C(=O)c2ccc(COCC(F)(F)F)o2)CC(C)O1 (configuration not stated) | i | i | i | i | i
O=C1S/C(=C/c2ccc(N3CCOCC3)o2)C(=O)N1Cc1c(F)cccc1Cl | i | i | i | 9.4* | i
COc1ccc(CN(N=O)C2CC(=O)N(c3ccc(OC)cc3)C2=O)cc1 (configuration not stated) | i | -10* | i | i | i
Cc1oc2c(c(=O)c1C)C(=O)CC(c1ccccc1)C2 (configuration not stated) | i | i | i | i | i
O=C(c1ccccc1)c1ccc(OCCCN2CCCCC2)cc1 | i | -7.2* | i | i | i
COc1ccc(CCNC(=O)CN(c2cc(C)cc(C)c2)S(=O)(=O)c2c(C)noc2C)cc1OC | i | i | i | i | i
CCC1C(=O)NCCN1C(=O)CCc1nnc(CCc2ccc(OC)cc2)o1 (configuration not stated) | i | i | i | i | -5.7*
CC12CCC(C/C1=N/NC(=O)Nc1ccccc1)C2(C)C (configuration not stated) | i | i | i | 13* | i
COC(=O)CS(=O)(=O)c1ccsc1C(=O)Nc1ccc(F)cc1 | i | i | i | i | i
COc1ccc(CN2C(=O)c3ccccc3C(/C=N/OCc3ccc(Cl)cc3)C2=O)cc1 (configuration not stated) | 38* | i | i | i | i
N=C1/C(=C\c2ccc(OC(=O)c3ccco3)cc2)C(=O)N=C2SC(N3CCCCC3)=NN12 | i | i | i | i | i
CCOC(=O)C1CCN(C(=O)c2cccc(NS(=O)(=O)c3ccc(F)c(F)c3)c2)CC1 | i | i | i | i | i
CN(c1nc2ccccc2nc1Cl)S(=O)(=O)c1ccccc1 | i | i | i | i | i
CC(C)=CC(=O)Nc1nc2ccc([N+](=O)[O-])cc2s1 | . | i | i | . | .
CC(C)CN(C(=O)COC(=O)COc1ccc2ccccc2c1)c1c(N)n(Cc2ccccc2)c(=O)[nH]c1=O | i | i | i | i | -6.4*
O=C(NCC1CCN(Cc2ccc(Cl)cc2)CC1)C1CCCN(c2ncnc3c2nc2n3CCCCC2)C1 (configuration not stated) | i | -7.2* | i | i | i
Cc1cc(NS(=O)(=O)c2ccc(Nc3nc(-c4sc(NC(=O)c5ccccc5)nc4C)cs3)cc2)no1 | i | -11* | i | i | i
COc1ccc(-c2csc3ncnc(N4CCN(c5ccccc5[N+](=O)[O-])CC4)c23)cc1 | i | -7.3* | i | i | i
COc1cccc2c1O/C(=N\O)C(C(=O)Nc1ccc(C)cc1)C2 (configuration not stated) | i | i | i | i | i
SMILES | MrgX1 agonist | RGS4 act | RGS4 inh | MrgX1 PAM | MrgX1 antagonist
O=C(CSc1nnc(CNC(=O)c2ccc(F)cc2)o1)NCc1ccccc1Cl | i | i | i | i | i
CSc1ccc(/C=C2/C(=N)N3N=C(CC(=O)N4CCCC4)SC3=NC2=O)cc1 | 31* | i | i | i | i
O=C(Nc1ccccc1)C1=C[C@H](c2ccccc2)C[C@H](OCc2ccc(CO)cc2)O1 | i | i | i | 7.3* | i
O=C(CCN1CCCCCC1)c1ccccc1 | 31* | . | . | i | i
CCCc1cc(C(=O)Nc2ccc(C(=O)c3ccc(F)cc3)cc2)n(C)n1 | i | i | i | i | -6.9*
CCC1CCCCN1S(=O)(=O)c1ccc(C(=O)Nc2nnc(C3CC3)o2)cc1 (configuration not stated) | i | i | i | i | i
COc1cccc(S(=O)(=O)Nc2cccc(C(=O)N3CCOCC3)c2)c1 | i | -7.5* | i | i | i
COc1ccc(CCN2CC(C(=O)NCc3cccc4[nH]ccc34)CCC2=O)cc1 (configuration not stated) | i | i | i | i | i
CCOc1c(OC(C)=O)ccc(/C=C2\N=C(SCC)SC2=O)c1[N+](=O)[O-] | i | -7.1* | i | i | i
OCCN1CCN(CC/C=C2/c3ccccc3CSc3ccccc32)CC1 | i | i | i | i | i
N=C(N)c1ccc(OCCCCCOc2ccc(C(=N)N)cc2)cc1 | 34* | i | i | i | i
O=C(O)Cn1cc(/C=c2/sc3nc4ccccc4n3c2=O)c2ccccc21 | 27* | i | i | i | i
CSc1ccccc1OCc1cc(C(=O)N2CCc3sccc3C2)no1 | i | -7.8* | i | i | i
CCC(=O)Oc1ccc(C2NC(=O)c3ccccc3O2)cc1OC (configuration not stated) | i | -7.6* | i | i | i
O=C(N/N=C/c1ccco1)c1cccc(S(=O)(=O)Nc2ccccc2Cl)c1 | i | i | i | i | i
CC1(C)CCCN(Cc2c(O)ccc3c(=O)c(-c4nc5ccccc5s4)c(N)oc23)C1 | i | i | i | i | i
CC(C)CCOc1ccc(C(=O)NCC(c2ccco2)N(C)C)cc1 (configuration not stated) | i | -7.5* | i | i | i
Cc1ncoc1C(=O)N1CCCC(C(=O)c2ccc(Oc3ccccc3)cc2)C1 (configuration not stated) | i | i | i | i | i
Cc1ccc(S(=O)(=O)/N=C2/NC(=O)/C(=C/c3cc([N+](=O)[O-])ccc3O)S2)cc1 | i | -7.8* | i | i | i
COCCN(CCOC)c1nc(-c2ccc(Cl)cc2)nc2ccccc12 | i | -7.3* | i | i | i
O=C(O)c1cn(C2CC2)c2cc(N3CCN(S(=O)(=O)c4ccc5c(c4)OCCO5)CC3)c(F)cc2c1=O | i | i | i | i | i
CC(NC(=O)C1CCCN1S(=O)(=O)c1cccc2cccnc12)c1ccccc1 (configuration not stated) | i | i | i | i | i
O=C(N[C@H](Cc1cc(=O)[nH]c2ccccc12)C(=O)O)c1ccc(Cl)cc1 | i | i | i | i | i

High-throughput results deposited in PubChem BioAssay by Johns Hopkins Ion Channel Center.
